Measurements: ChEMBL document CHEMBL3352307, “Bioactive anthraquinone derivatives from the mangrove-derived fungus Stemphylium sp. 33231” (J Nat Prod, 2014)
≈ marks a conversion by molar mass, not a printed value.

How the values were obtained:
Bacillus subtilis = experiment: Antimicrobial activity against Bacillus subtilis ATCC 6633 by broth dilution assay; assay type: functional
Procedure, shortened: (§1)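 Conventional broth dilution run on the seven terrestrial pathogenic bacterial strains, with ciprofloxacin as positive control.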

A549 = experiment: Cytotoxic activity against human A549 cells by MTT assay; assay type: functional, cell-based
Procedure, shortened: (§2)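 MTT viability read-out on mouse melanoma B16F10 and human lung adenocarcinoma A549 lines, with epirubicin as positive control. Activity is given as IC50.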

Kocuria rhizophila = experiment: Antimicrobial activity against Kocuria rhizophila ATCC 9341 by broth dilution assay; assay type: functional; procedure, shortened: as §1
Micrococcus = experiment: Antimicrobial activity against Micrococcus tetragenus ATCC 13623 by broth dilution assay; assay type: functional; procedure, shortened: as §1
Staphylococcus aureus = experiment: Antimicrobial activity against Staphylococcus aureus ATCC 6538 by broth dilution assay; assay type: functional; procedure, shortened: as §1
Staphylococcus = experiment: Antimicrobial activity against Staphylococcus albus ATCC 8799 by broth dilution assay; assay type: functional; procedure, shortened: as §1
Escherichia coli = experiment: Antimicrobial activity against Escherichia coli ATCC 25922 by broth dilution assay; assay type: functional; procedure, shortened: as §1
Bacillus cereus = experiment: Antimicrobial activity against Bacillus cereus ATCC 14579 by broth dilution assay; assay type: functional; procedure, shortened: as §1
[1] = Cytotoxic activity against mouse B16F10 cells by MTT assay; assay type: functional, cell-based; conditions: B16-F10; procedure, shortened: as §2
[2] = Bacillus subtilis, ATCC 6633, read-out: MIC
[3] = Kocuria rhizophila, ATCC 9341, read-out: MIC
[4] = Micrococcus, ATCC 13623, read-out: MIC
[5] = Staphylococcus aureus, ATCC 6538, read-out: MIC
[6] = Staphylococcus, ATCC 8799, read-out: MIC
[7] = Escherichia coli, ATCC 25922, read-out: MIC
[8] = Bacillus cereus, ATCC 14579, read-out: MIC

SMILES | MIC (Bacillus subtilis; [2]) | IC50 (A549) | MIC (Kocuria rhizophila; [3]) | MIC (Micrococcus; [4]) | MIC (Staphylococcus aureus; [5]) | MIC (Staphylococcus; [6]) | MIC (Escherichia coli; [7]) | MIC (Bacillus cereus; [8]) | IC50 [1] | MIC (Escherichia coli) | MIC (Bacillus cereus) | MIC (Staphylococcus aureus) | MIC (Bacillus subtilis) | MIC (Kocuria rhizophila) | MIC (Micrococcus) | MIC (Staphylococcus)
COc1cc(O)c2c(c1)C(=O)c1cc(C)c(O)cc1C2=O [MACROSPORIN] | > 10 µM | > 10 µM | > 10 µM | 4.6 µM (≈ 1.31 µg/mL) | 9.2 µM (≈ 2.62 µg/mL) | > 10 µM | 4.6 µM (≈ 1.31 µg/mL) | > 10 µM | > 10 µM |  |  |  |  |  |  | 
COc1cc(O)c2c(c1)C(=O)[C@@]13O[C@]1(C2=O)[C@H](O)[C@@H](O)[C@@](C)(O)[C@@H]3O | > 10 µM | > 10 µM | > 10 µM | > 10 µM | > 10 µM | > 10 µM | 9.8 µM (≈ 3.45 µg/mL) | > 10 µM | > 10 µM |  |  |  |  |  |  | 
COc1cc(O)c2c(c1-c1c(OC)cc(O)c3c1C(=O)c1cc(C)c(O)cc1C3=O)C(=O)C1=C(C2=O)[C@H](O)[C@@H](O)[C@@](C)(O)[C@@H]1O (single isomer, unassigned; atropisomer 1) [ALTERPORRIOL A/B] | > 10 µM |  | > 10 µM | > 10 µM | > 10 µM | > 10 µM | > 10 µM | 7.9 µM (≈ 4.89 µg/mL) |  |  |  |  |  |  |  | 
COc1cc(O)c2c(c1-c1c(OC)cc(O)c3c1C(=O)C1=C(C3=O)[C@@H](O)[C@H](O)[C@](C)(O)[C@H]1O)C(=O)C1=C(C2=O)[C@H](O)[C@@H](O)[C@@](C)(O)[C@@H]1O (atropisomer, axis not shown) | > 10 µM | > 10 µM | > 10 µM |  | 5 µM (≈ 3.35 µg/mL) |  |  |  | > 10 µM | 7.5 µM (≈ 5.03 µg/mL) | 10 µM (≈ 6.71 µg/mL) |  |  |  |  | 
COc1cc(O)c2c(c1)C(=O)c1cc(C)c(OS(=O)(=O)O)cc1C2=O | > 10 µM | > 10 µM | > 10 µM | > 10 µM | > 10 µM | > 10 µM | > 10 µM | > 10 µM | > 10 µM |  |  |  |  |  |  | 
O=C(O)c1cn(C2CC2)c2cc(N3CCNCC3)c(F)cc2c1=O [CIPROFLOXACIN] | 0.6 µM (≈ 0.199 µg/mL) |  | 0.3 µM (≈ 0.0994 µg/mL) | 0.3 µM (≈ 0.0994 µg/mL) | 0.16 µM (≈ 0.053 µg/mL) | 0.6 µM (≈ 0.199 µg/mL) | 0.3 µM (≈ 0.0994 µg/mL) | 0.6 µM (≈ 0.199 µg/mL) |  |  |  |  |  |  |  | 
COc1cc(O)c2c(c1)C(=O)C1=C(C[C@@H](O)[C@@](C)(O)C1)C2=O [ALTERSOLANOL B] | 7.8 µM (≈ 2.37 µg/mL) | > 10 µM | 7.8 µM (≈ 2.37 µg/mL) | > 10 µM | 7.8 µM (≈ 2.37 µg/mL) | > 10 µM | 7.8 µM (≈ 2.37 µg/mL) | > 10 µM | > 10 µM |  |  |  |  |  |  | 
COc1cc(O)c2c(c1)C(=O)c1cc(C)c(O)c(-c3c(O)c(C)cc4c3C(=O)c3c(O)cc(OC)cc3C4=O)c1C2=O | > 10 µM | > 10 µM | > 10 µM | > 10 µM | > 10 µM | > 10 µM | > 10 µM | 8.1 µM (≈ 4.59 µg/mL) | > 10 µM |  |  |  |  |  |  | 
COc1cc2c(c(O)c1-c1c(OC)cc(O)c3c1C(=O)C1=C(C[C@@H](O)[C@@](C)(O)C1)C3=O)C(=O)C1=C(C[C@](C)(O)[C@H](O)C1)C2=O | > 10 µM | > 10 µM | > 10 µM | > 10 µM | > 10 µM | > 10 µM | > 10 µM | 8.3 µM (≈ 5.03 µg/mL) | > 10 µM |  |  |  |  |  |  | 
COc1cc(O)c2c(c1)C(=O)c1cc(C)c(O)c(-c3c(OC)cc4c(c3O)C(=O)c3cc(O)c(C)cc3C4=O)c1C2=O [ALTERPORRIOL Q] | > 10 µM | > 10 µM | > 10 µM | > 10 µM | > 10 µM | > 10 µM | > 10 µM | > 10 µM | > 10 µM |  |  |  |  |  |  | 
COc1cc(O)c2c(c1)[C@H](O)[C@H]1C[C@](C)(O)[C@H](O)C[C@@H]1C2=O [TETRAHYDROALTERSOLANOL B] | > 10 µM |  | > 10 µM | > 10 µM | > 10 µM | > 10 µM | 7.3 µM (≈ 2.25 µg/mL) | > 10 µM |  |  |  |  |  |  |  | 
COc1cc(O)c2c(c1)C(=O)C1=C(C2=O)[C@H](O)[C@@H](O)[C@@](C)(O)[C@@H]1O [ALTERSOLANOL A] | 4.1 µM (≈ 1.38 µg/mL) | > 10 µM | > 10 µM | 8.2 µM (≈ 2.76 µg/mL) | 2.07 µM (≈ 0.696 µg/mL) | > 10 µM | 4.1 µM (≈ 1.38 µg/mL) | > 10 µM | > 10 µM |  |  |  |  |  |  | 
COc1cc(O)c2c(c1-c1c(OC)cc(O)c3c1C(=O)C1=C(C3=O)[C@@H](O)[C@H](O)[C@](C)(O)[C@H]1O)C(=O)C1=C(C2=O)[C@H](O)[C@@H](O)[C@@](C)(O)[C@@H]1O (single isomer, unassigned; atropisomer 2) |  |  |  | > 10 µM |  | > 10 µM | 5 µM (≈ 3.35 µg/mL) |  |  |  | 2.5 µM (≈ 1.68 µg/mL) | >10 µM |  |  |  | 
COc1cc(O)c2c(c1)[C@H](O)[C@@H]1[C@H](C[C@@H](OC(C)=O)[C@@](C)(O)[C@@H]1O)C2=O | > 10 µM | > 10 µM | > 10 µM | > 10 µM | > 10 µM | > 10 µM | > 10 µM | > 10 µM | > 10 µM |  |  |  |  |  |  | 
COc1cc(O)c2c(c1)[C@H](O)[C@@H]1[C@H](C[C@@H](O)[C@@](C)(O)[C@@H]1O)C2=O [ALTERSOLANOL L] | > 10 µM | > 10 µM | > 10 µM | > 10 µM | > 10 µM | > 10 µM | > 10 µM | > 10 µM | > 10 µM |  |  |  |  |  |  | 
COc1cc2c(c(O)c1-c1c(OC)cc(O)c3c1C(=O)C1=C(C[C@@H](O)[C@@](C)(O)[C@@H]1O)C3=O)C(=O)C1=C(C[C@](C)(O)[C@H](O)C1)C2=O | > 10 µM |  | > 10 µM | > 10 µM | > 10 µM | > 10 µM | > 10 µM | > 10 µM |  |  |  |  |  |  |  | 
COc1cc(O)c2c(c1-c1c(OC)cc(O)c3c1C(=O)C1=C(C[C@@H](O)[C@@](C)(O)[C@@H]1O)C3=O)C(=O)C1=C(C[C@@H](O)[C@@](C)(O)[C@@H]1O)C2=O | > 10 µM |  | > 10 µM | > 10 µM | > 10 µM | > 10 µM | > 10 µM | > 10 µM |  |  |  |  |  |  |  | 
COc1cc(O)c2c(c1)C(=O)C1=C(C[C@@H](OC(C)=O)[C@@](C)(O)C1)C2=O | 3.9 µM (≈ 1.35 µg/mL) | > 10 µM | > 10 µM | 7.8 µM (≈ 2.7 µg/mL) | 3.9 µM (≈ 1.35 µg/mL) | 3.9 µM (≈ 1.35 µg/mL) | 3.9 µM (≈ 1.35 µg/mL) | > 10 µM | > 10 µM |  |  |  |  |  |  | 
COc1cc(O)c2c(c1)[C@H](O)[C@@H]1[C@@H](C2=O)[C@H](O)[C@@H](O)[C@@](C)(O)[C@@H]1O [AMPELANOL] | > 10 µM |  | > 10 µM | > 10 µM | > 10 µM | > 10 µM | > 10 µM | > 10 µM |  |  |  |  |  |  |  | 
COc1cc(O)c2c(c1)C(=O)c1cc(C)c(O)c(-c3c(OC)cc(O)c4c3C(=O)C3=C(C[C@@H](O)[C@@](C)(O)[C@@H]3O)C4=O)c1C2=O | > 10 µM | > 10 µM | > 10 µM | > 10 µM | > 10 µM | > 10 µM | > 10 µM | > 10 µM | > 10 µM |  |  |  |  |  |  | 
COc1cc(O)c2c(c1-c1c(OC)cc(O)c3c1C(=O)c1cc(C)c(O)cc1C3=O)C(=O)C1=C(C2=O)[C@H](O)[C@@H](O)[C@@](C)(O)[C@@H]1O (single isomer, unassigned; atropisomer 2) [ALTERPORRIOL A/B] |  | > 10 µM |  |  |  |  |  |  | > 10 µM | > 10 µM | > 10 µM | > 10 µM | > 10 µM | > 10 µM | > 10 µM | > 10 µM
COc1cc(O)c2c(c1)C(=O)c1cc(C)c(O)c(-c3c(OC)cc4c(c3O)C(=O)C3=C(C4=O)[C@@H](O)[C@](C)(O)[C@H](O)[C@H]3O)c1C2=O (single isomer, unassigned; atropisomer 1) [ALTERPORRIOL C] | > 10 µM | > 10 µM | > 10 µM | > 10 µM | > 10 µM | 8.9 µM (≈ 5.51 µg/mL) | > 10 µM | > 10 µM | > 10 µM |  |  |  |  |  |  | 
COc1cc(O)c2c(c1)C(=O)c1cc(C)c(O)c(-c3c(OC)cc(O)c4c3C(=O)c3cc(C)c(O)cc3C4=O)c1C2=O (single isomer, unassigned; atropisomer 2) | > 10 µM |  | > 10 µM | > 10 µM | > 10 µM | > 10 µM | > 10 µM | > 10 µM |  |  |  |  |  |  |  | 
COc1cc(O)c2c(c1)[C@H](O)[C@@H]1C(=C[C@@H](O)[C@@](C)(O)[C@@H]1O)C2=O | > 10 µM | > 10 µM | > 10 µM | > 10 µM | > 10 µM | > 10 µM | > 10 µM | > 10 µM | > 10 µM |  |  |  |  |  |  | 
COc1cc(O)c2c(c1)C(=O)C1=C(C[C@@H](O)[C@@](C)(O)[C@@H]1O)C2=O [ALTERSOLANOL C] | 8.8 µM (≈ 2.82 µg/mL) |  | > 10 µM | > 10 µM | > 10 µM | > 10 µM | > 10 µM | > 10 µM |  |  |  |  |  |  |  | 
